Measured values pooled from the literature.
Lines come from different studies, so protocols differ.
Target: Serine/threonine-protein kinase 4 (STK4, Homo sapiens, UniProt Q13043)
Residues used in one study (Q13043 1-487): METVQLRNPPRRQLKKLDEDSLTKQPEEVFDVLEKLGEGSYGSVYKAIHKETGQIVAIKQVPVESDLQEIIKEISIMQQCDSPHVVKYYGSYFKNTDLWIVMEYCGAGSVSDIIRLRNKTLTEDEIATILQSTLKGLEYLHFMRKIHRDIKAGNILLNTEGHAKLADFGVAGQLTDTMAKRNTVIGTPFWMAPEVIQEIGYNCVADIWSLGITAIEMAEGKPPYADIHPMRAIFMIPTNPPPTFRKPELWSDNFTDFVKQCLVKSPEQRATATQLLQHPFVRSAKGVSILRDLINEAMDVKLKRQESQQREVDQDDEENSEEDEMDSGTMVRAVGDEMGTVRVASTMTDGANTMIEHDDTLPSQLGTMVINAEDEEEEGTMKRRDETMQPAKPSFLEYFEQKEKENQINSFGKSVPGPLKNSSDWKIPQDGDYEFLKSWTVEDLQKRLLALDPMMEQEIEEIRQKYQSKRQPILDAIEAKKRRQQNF

| SMILES | read-out | action | method | concentration | quantity | value |
| --- | --- | --- | --- | --- | --- | --- |
| COc1ccc2oc(-c3ccc4nc(N)oc4c3)c/c(=N\c3ccccc3NC(=O)CCN)c2c1 | binding | – | – | 1 µM | remaining binding | 111% |
| C1=C/COCc2cc(ccc2OCCN2CCCC2)Nc2nccc(n2)-c2cccc(c2)COC/1 | cell-free assay | – | – | 0.1 µM | remaining signal | 100% |
| Cc1cc(O)c(-c2ccc([C@@H](C)CN(C)C)cc2)c2c1[nH]c(=O)c1sccc12 | enzyme activity | inhibitor | – | 0.1 µM | inhibition | -0.517% |
| CN1CCN(C(=O)c2ccc(NC(=O)Nc3ccc(N(C)c4ccnc(Nc5ccc(CS(C)(=O)=O)cc5)n4)cc3)cc2)CC1 | binding | – | competition with immobilised ligand | 1 µM | remaining binding | 96% |
| CO[C@@H]1[C@H](N(C)C(=O)c2ccccc2)C[C@H]2O[C@]1(C)n1c3ccccc3c3c4c(c5c6ccccc6n2c5c31)C(=O)NC4 | enzyme activity | inhibitor | – | 1 µM | inhibition | 78% |
| COc1ccc2[nH]c3c4[nH]c5ccc(OC)cc5c4c4c(c3c2c1)C(=O)NC4=O | binding | – | competition with immobilised ligand | 1 µM | remaining binding | 100% |
| C=CC(=O)N1CCC([C@@H]2CCNc3c(C(N)=O)c(-c4ccc(Oc5ccccc5)cc4)nn32)CC1 | enzyme activity | inhibitor | – | 1 µM | inhibition | 0% |
| C#Cc1cc(-c2cc(Nc3nc(N[C@@H](C)c4ccc(F)cn4)ncc3Cl)n[nH]2)ccc1C=O | enzyme activity | inhibitor | – | 0.2 µM | inhibition | 54.5% |
| CCCCC(=O)Nc1ccc(-c2ccc3ncn(CCC)c(=O)c3c2)cn1 | binding | – | competition with immobilised ligand | 0.5 µM | remaining binding | 95% |
